Data as given in ChEMBL document CHEMBL3576819, “Design, synthesis, biological evaluation and molecular docking studies of phenylpropanoid derivatives as potent anti-hepatitis B virus agents” (Eur J Med Chem, 2015).

Key:
[1] = tested on: Hepatitis B virus; test: Antiviral activity against Hepatitis B virus infected in human HepG2.2.15 cells assessed as inhibition of HBsAg secretion at 75 uM after 6 days by ELISA; assay type: functional; conditions: HepG2 2.2.15, 144 h
In short: (§1)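 HepG2.2.15 cells (MEM, 10% FBS, 380 µg/ml G418) seeded at 1×10^5 cells/ml, held 24 h at 37 °C, then treated with various drug concentrations; medium with drug renewed every 3 d for up to 9 d. Culture medium sampled on days 3, 6 and 9, stored at -20 °C, and assayed for secreted antigen. Lamivudine as positive control; IC50 = 50% inhibition of secretion; means of at least two experiments.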

[2] = tested on: Hepatitis B virus; test: Antiviral activity against Hepatitis B virus infected in human HepG2.2.15 cells assessed as inhibition of HBeAg secretion at 75 uM after 3 days by ELISA; assay type: functional; conditions: HepG2 2.2.15, 72 h; in short: as §1
[3] = tested on: Hepatitis B virus; test: Antiviral activity against Hepatitis B virus infected in human HepG2.2.15 cells assessed as inhibition of HBsAg secretion at 150 uM after 3 days by ELISA; assay type: functional; conditions: HepG2 2.2.15, 72 h; in short: as §1
[4] = Selectivity index, ratio of CC50 for human HepG2.2.15 cells to IC50 for Hepatitis B virus infected in human HepG2.2.15 cells assessed as inhibition of HBV DNA replication; assay type: functional
[5] = tested on: Hepatitis B virus; test: Antiviral activity against Hepatitis B virus infected in human HepG2.2.15 cells assessed as inhibition of HBeAg secretion at 300 uM after 6 days by ELISA; assay type: functional; conditions: HepG2 2.2.15, 144 h; in short: as §1
[6] = tested on: Hepatitis B virus; test: Antiviral activity against Hepatitis B virus infected in human HepG2.2.15 cells assessed as inhibition of HBeAg secretion by ELISA; assay type: functional, organism-based; conditions: HepG2 2.2.15; in short: as §1
[7] = tested on: Hepatitis B virus; test: Antiviral activity against Hepatitis B virus infected in human HepG2.2.15 cells assessed as inhibition of HBV DNA copies per uL at 75 uM after 3 days by real-time fluorescence quantitative PCR analysis; assay type: functional; conditions: HepG2 2.2.15, 72 h
[8] = tested on: Hepatitis B virus; test: Antiviral activity against Hepatitis B virus infected in human HepG2.2.15 cells assessed as inhibition of HBsAg secretion at 37.5 uM after 9 days by ELISA; assay type: functional; conditions: HepG2 2.2.15, 216 h; in short: as §1
[9] = tested on: Hepatitis B virus; test: Antiviral activity against Hepatitis B virus infected in human HepG2.2.15 cells assessed as inhibition of HBV DNA copies per uL at 37.5 uM after 9 days by real-time fluorescence quantitative PCR analysis; assay type: functional; conditions: HepG2 2.2.15, 216 h
[10] = tested on: Hepatitis B virus; test: Antiviral activity against Hepatitis B virus infected in human HepG2.2.15 cells assessed as inhibition of HBeAg secretion at 150 uM after 9 days by ELISA; assay type: functional; conditions: HepG2 2.2.15, 216 h; in short: as §1
[11] = tested on: Hepatitis B virus; test: Antiviral activity against Hepatitis B virus infected in human HepG2.2.15 cells assessed as inhibition of HBV DNA copies per uL at 300 uM after 9 days by real-time fluorescence quantitative PCR analysis; assay type: functional; conditions: HepG2 2.2.15, 216 h
[12] = tested on: Hepatitis B virus; test: Antiviral activity against Hepatitis B virus infected in human HepG2.2.15 cells assessed as inhibition of HBV DNA copies per uL at 300 uM after 6 days by real-time fluorescence quantitative PCR analysis; assay type: functional; conditions: HepG2 2.2.15, 144 h
[13] = tested on: Hepatitis B virus; test: Antiviral activity against Hepatitis B virus infected in human HepG2.2.15 cells assessed as inhibition of HBeAg secretion at 75 uM after 6 days by ELISA; assay type: functional; conditions: HepG2 2.2.15, 144 h; in short: as §1
[14] = tested on: Hepatitis B virus; test: Antiviral activity against Hepatitis B virus infected in human HepG2.2.15 cells assessed as inhibition of HBeAg secretion at 37.5 uM after 6 days by ELISA; assay type: functional; conditions: HepG2 2.2.15, 144 h; in short: as §1
[15] = tested on: Hepatitis B virus; test: Antiviral activity against Hepatitis B virus infected in human HepG2.2.15 cells assessed as inhibition of HBV DNA copies per uL at 300 uM after 3 days by real-time fluorescence quantitative PCR analysis; assay type: functional; conditions: HepG2 2.2.15, 72 h
[16] = tested on: Hepatitis B virus; test: Antiviral activity against Hepatitis B virus infected in human HepG2.2.15 cells assessed as inhibition of HBeAg secretion at 150 uM after 6 days by ELISA; assay type: functional; conditions: HepG2 2.2.15, 144 h; in short: as §1
[17] = tested on: Hepatitis B virus; test: Antiviral activity against Hepatitis B virus infected in human HepG2.2.15 cells assessed as inhibition of HBsAg secretion at 150 uM after 9 days by ELISA; assay type: functional; conditions: HepG2 2.2.15, 216 h; in short: as §1
[18] = tested on: Hepatitis B virus; test: Antiviral activity against Hepatitis B virus infected in human HepG2.2.15 cells assessed as inhibition of HBsAg secretion by ELISA; assay type: functional, organism-based; conditions: HepG2 2.2.15; in short: as §1
[19] = tested on: Hepatitis B virus; test: Antiviral activity against Hepatitis B virus infected in human HepG2.2.15 cells assessed as inhibition of HBeAg secretion at 300 uM after 3 days by ELISA; assay type: functional; conditions: HepG2 2.2.15, 72 h; in short: as §1
[20] = tested on: Hepatitis B virus; test: Antiviral activity against Hepatitis B virus infected in human HepG2.2.15 cells assessed as inhibition of HBeAg secretion at 150 uM after 3 days by ELISA; assay type: functional; conditions: HepG2 2.2.15, 72 h; in short: as §1
[21] = tested on: Hepatitis B virus; test: Antiviral activity against Hepatitis B virus infected in human HepG2.2.15 cells assessed as cell survival at 300 uM after 9 days (reference value: 100%); assay type: functional; conditions: HepG2 2.2.15, 216 h
In short: (§2)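 HepG2.2.15 cells (MEM, 10% FBS, 380 µg/ml G418, 37 °C, 5% CO2) seeded at 1×10^5 cells/ml, cultured 24 h, then exposed to various drug concentrations; drug-containing medium renewed every 3 d. OD read at 450 nm after 9 days; percent cell death calculated; CC50 = concentration killing 50% of cells. Means of at least two experiments.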

[22] = tested on: Hepatitis B virus; test: Antiviral activity against Hepatitis B virus infected in human HepG2.2.15 cells assessed as inhibition of HBsAg secretion at 75 uM after 9 days by ELISA; assay type: functional; conditions: HepG2 2.2.15, 216 h; in short: as §1
[23] = tested on: Hepatitis B virus; test: Antiviral activity against Hepatitis B virus infected in human HepG2.2.15 cells assessed as cell survival at 37.5 uM after 9 days (reference value: 100%); assay type: functional; conditions: HepG2 2.2.15, 216 h; in short: as §2
[24] = tested on: Hepatitis B virus; test: Antiviral activity against Hepatitis B virus infected in human HepG2.2.15 cells assessed as inhibition of HBeAg secretion at 37.5 uM after 9 days by ELISA; assay type: functional; conditions: HepG2 2.2.15, 216 h; in short: as §1
[25] = tested on: Hepatitis B virus; test: Antiviral activity against Hepatitis B virus infected in human HepG2.2.15 cells assessed as inhibition of HBsAg secretion at 300 uM after 9 days by ELISA; assay type: functional; conditions: HepG2 2.2.15, 216 h; in short: as §1
[26] = tested on: Hepatitis B virus; test: Antiviral activity against Hepatitis B virus infected in human HepG2.2.15 cells assessed as inhibition of HBsAg secretion at 150 uM after 6 days by ELISA; assay type: functional; conditions: HepG2 2.2.15, 144 h; in short: as §1
[27] = tested on: Hepatitis B virus; test: Antiviral activity against Hepatitis B virus infected in human HepG2.2.15 cells assessed as inhibition of HBeAg secretion at 75 uM after 9 days by ELISA; assay type: functional; conditions: HepG2 2.2.15, 216 h; in short: as §1
[28] = tested on: Hepatitis B virus; test: Antiviral activity against Hepatitis B virus infected in human HepG2.2.15 cells assessed as inhibition of HBV DNA replication by real-time fluorescence quantitative PCR analysis; assay type: functional, organism-based; conditions: HepG2 2.2.15
[29] = tested on: Hepatitis B virus; test: Antiviral activity against Hepatitis B virus infected in human HepG2.2.15 cells assessed as cell survival at 75 uM after 9 days (reference value: 100%); assay type: functional; conditions: HepG2 2.2.15, 216 h; in short: as §2
[30] = tested on: Hepatitis B virus; test: Antiviral activity against Hepatitis B virus infected in human HepG2.2.15 cells assessed as inhibition of HBsAg secretion at 300 uM after 6 days by ELISA; assay type: functional; conditions: HepG2 2.2.15, 144 h; in short: as §1
[31] = tested on: Hepatitis B virus; test: Antiviral activity against Hepatitis B virus infected in human HepG2.2.15 cells assessed as inhibition of HBV DNA copies per uL at 75 uM after 9 days by real-time fluorescence quantitative PCR analysis; assay type: functional; conditions: HepG2 2.2.15, 216 h

COc1cc(/C=C/C(=O)O/N=C/c2ccco2)cc2c1OCO2
inhibition at 75 µM [1]: 40.1%
inhibition at 75 µM [2]: 32.1%
inhibition at 150 µM [3]: 56.3%
Ratio CC50/IC50 [4]: 5.87
inhibition at 300 µM [5]: 62%
IC50 [6]: 75.3 µM
inhibition at 75 µM [7]: 29.4%
inhibition at 37.5 µM [8]: 36.5%
inhibition at 37.5 µM [9]: 30.5%
inhibition at 150 µM [10]: 65.2%
inhibition at 300 µM [11]: 61.5%
inhibition at 300 µM [12]: 57.4%
inhibition at 75 µM [13]: 37.8%
inhibition at 37.5 µM [14]: 30.7%
inhibition at 300 µM [15]: 46.5%
inhibition at 150 µM [16]: 55.5%
inhibition at 150 µM [17]: 67.3%
IC50 [18]: 63.5 µM
inhibition at 300 µM [19]: 59.8%
inhibition at 150 µM [20]: 51.5%
viability at 300 µM [21]: 89.3%
inhibition at 75 µM [22]: 57.7%
viability at 37.5 µM [23]: 109%
inhibition at 37.5 µM [24]: 31%
inhibition at 300 µM [25]: 77.2%
inhibition at 150 µM [26]: 58.5%
inhibition at 75 µM [27]: 56.9%
IC50 [28]: 140 µM
viability at 75 µM [29]: 95.4%
inhibition at 300 µM [30]: 70.7%
inhibition at 75 µM [31]: 39.6%

Nc1ccn([C@@H]2CS[C@H](CO)O2)c(=O)n1 [LAMIVUDINE]
inhibition at 75 µM [1]: 24.1%
inhibition at 75 µM [2]: 15.1%
inhibition at 150 µM [3]: 28.6%
Ratio CC50/IC50 [4]: 82.84
inhibition at 300 µM [5]: 39.9%
IC50 [6]: 267 µM
inhibition at 75 µM [7]: 46%
inhibition at 37.5 µM [8]: 25.2%
inhibition at 37.5 µM [9]: 69.4%
inhibition at 150 µM [10]: 45.4%
inhibition at 300 µM [11]: 86.4%
inhibition at 300 µM [12]: 71.6%
inhibition at 75 µM [13]: 22.1%
inhibition at 37.5 µM [14]: 12.8%
inhibition at 300 µM [15]: 59.5%
inhibition at 150 µM [16]: 31.1%
inhibition at 150 µM [17]: 55.9%
IC50 [18]: 235 µM
inhibition at 300 µM [19]: 30.9%
inhibition at 150 µM [20]: 23.9%
viability at 300 µM [21]: 75.2%
inhibition at 75 µM [22]: 33.1%
viability at 37.5 µM [23]: 118%
inhibition at 37.5 µM [24]: 18.4%
inhibition at 300 µM [25]: 60.4%
inhibition at 150 µM [26]: 30.7%
inhibition at 75 µM [27]: 34.2%
IC50 [28]: 6.86 µM
viability at 75 µM [29]: 95.9%
inhibition at 300 µM [30]: 43.6%
inhibition at 75 µM [31]: 76.7%
